Columns and labels:
[1] = target: T1, Human immunodeficiency virus type 1 integrase (Human immunodeficiency virus 1, UniProt Q7ZJM1); test: Inhibition of 3'-processing activity of HIV1 integrase
In short: (§1)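 Then 20 nM 5′-32P-labeled 21-mer oligonucleotide added for 1 h. Quenched with formamide loading dye. % inhibition from 19-mer (3′-processing) or strand transfer product fractions versus DNA-alone and DNA+IN controls. IC50 from log concentration versus % inhibition plot.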

[2] = target: T1, Human immunodeficiency virus type 1 integrase; test: Inhibition of strand transfer activity of HIV1 integrase; in short: as §1

T1 sequence (Q7ZJM1 whole entry): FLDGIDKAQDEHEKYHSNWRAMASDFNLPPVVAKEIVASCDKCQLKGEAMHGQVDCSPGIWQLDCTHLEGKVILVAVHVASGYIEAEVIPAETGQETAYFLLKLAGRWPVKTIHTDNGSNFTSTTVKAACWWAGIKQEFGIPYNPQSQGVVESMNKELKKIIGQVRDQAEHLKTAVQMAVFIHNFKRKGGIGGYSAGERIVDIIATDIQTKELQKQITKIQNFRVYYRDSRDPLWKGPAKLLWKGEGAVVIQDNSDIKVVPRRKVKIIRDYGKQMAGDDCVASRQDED

SMILES: COc1cccc2cc(-c3csc(Nc4cccc(O)c4)n3)c(=O)oc12
- IC50 [1]: > 100 µM
- IC50 [2]: > 100 µM

SMILES: COc1cc(C(c2c[nH]c3ccccc23)c2c[nH]c3ccccc23)ccc1OCC(=O)O
- IC50 [1]: > 100 µM
- IC50 [2]: > 100 µM

SMILES: CCOC(=O)C1=C(O)/C(=C\c2ccc(CNC(=O)C(=O)Nc3ccccc3)o2)N=C1C
- IC50 [1]: > 100 µM
- IC50 [2]: 40 µM

SMILES: Cc1ccc(C(=O)C2=C(O)C(=O)N(CCN(C)C)C2c2ccccc2F)cc1 (centres undefined)
- IC50 [1]: > 1000 µM
- IC50 [2]: > 1000 µM

SMILES: O=C(C1=C(O)C(=O)N(CCCN2CCOCC2)C1c1ccccc1F)c1ccc(F)cc1 (centres undefined)
- IC50 [1]: > 1000 µM
- IC50 [2]: > 1000 µM

SMILES: CCOC(=O)c1c(NC(=O)c2cc3ccccc3oc2=O)sc(C(N)=O)c1C
- IC50 [1]: 90 µM
- IC50 [2]: 56 µM

SMILES: COCCCNS(=O)(=O)c1ccc(Oc2cc(O)c3c(c2O)C(=O)c2ccccc2C3=O)cc1
- IC50 [1]: 100 µM
- IC50 [2]: 23 µM

SMILES: O=C(O)CCC(=O)Nc1ccc(Cl)c(NC(=O)Cc2ccccc2)c1
- IC50 [1]: > 100 µM
- IC50 [2]: > 100 µM

SMILES: COc1ccc(C2C(C(=O)c3ccco3)=C(O)C(=O)N2CCN2CCOCC2)c(OC)c1 (centres undefined)
- IC50 [1]: > 1000 µM
- IC50 [2]: 395 µM

SMILES: COc1ccc(C(=O)C2=C(O)C(=O)N(CCN3CCNCC3)C2c2ccccc2F)cc1 (centres undefined)
- IC50 [1]: > 1000 µM
- IC50 [2]: 630 µM

SMILES: O=C(NCCCO)c1ccc(CSc2nc(O)c3c4c(sc3n2)CCC4)cc1
- IC50 [1]: > 100 µM
- IC50 [2]: > 100 µM

SMILES: NCCCNc1ccc2c3c(nn2CCNCCO)-c2c(O)ccc(O)c2C(=O)c13 [PIROXANTRONE]
- IC50 [1]: 18 µM
- IC50 [2]: 9 µM

SMILES: COc1ccc(C2C(C(=O)c3ccc(F)cc3)=C(O)C(=O)N2CCN(C)C)cc1OC (centres undefined)
- IC50 [1]: > 1000 µM
- IC50 [2]: > 1000 µM

SMILES: NCCCCCCNC(=O)c1c(O)oc2ccccc2c1=O
- IC50 [1]: > 100 µM
- IC50 [2]: > 100 µM

SMILES: Oc1ccc(C(c2c[nH]c3ccccc23)c2c[nH]c3ccccc23)cc1O
- IC50 [1]: 53 µM
- IC50 [2]: 10 µM

SMILES: O=C(O)CCC(=O)Nc1ccc(S(=O)(=O)Nc2ccc(F)cc2)cc1
- IC50 [1]: > 100 µM
- IC50 [2]: > 100 µM

SMILES: COc1ccc(C2C(C(=O)c3ccccc3)=C(O)C(=O)N2CCCO)cc1OC (centres undefined)
- IC50 [1]: > 100 µM
- IC50 [2]: > 100 µM

SMILES: O=c1oc2c(CN(CCO)CCO)c(O)ccc2cc1-c1nc2ccccc2s1
- IC50 [1]: 850 µM
- IC50 [2]: 350 µM

SMILES: CN(C)CCCN1C(=O)C(O)=C(C(=O)c2cccs2)C1c1cccs1 (centres undefined)
- IC50 [1]: > 100 µM
- IC50 [2]: > 100 µM

SMILES: CCN(CC)CCN1C(=O)C(O)=C(C(=O)c2ccccc2)C1c1ccc(OC)cc1OC (centres undefined)
- IC50 [1]: > 1000 µM
- IC50 [2]: > 1000 µM

SMILES: CCOC(=O)c1c(NC(=O)CC2Sc3ccc(C(F)(F)F)cc3NC2=O)sc2c1CCCC2 (centres undefined)
- IC50 [1]: > 100 µM
- IC50 [2]: > 100 µM

SMILES: COC(=O)c1c(NC(=O)CC2Nc3ccccc3NC2=O)sc2c1CCCC2 (centres undefined)
- IC50 [1]: > 100 µM
- IC50 [2]: > 100 µM
